EBNA-1 inhibitor – blocks EBNA-1 binding to DNA; EBNA-1 DNA binding, fluorescence polarization; inhibition, % at 14.8 µM; actives 0.34% (n = 300,000); in the data active means inhibition above about 28%
GPR7 antagonist – blocks human GPR7 receptor signaling; P48145; GPR7-expressing cells, fluorescence antagonist assay; inhibition, % at 4.4 µM; actives 1.1% (n = 290,000); AID 1861; in the data active means inhibition above about 16%, passing the limit was not always enough;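 further: cells stimulated with the agonist NPW; 0% = agonist with vehicle and 100% = vehicle without agonist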
ZTA counter – counter-screen for EBNA-1 inhibitors: inhibitors of Epstein-Barr virus ZTA | P03206 | ZTA-DNA binding, fluorescence polarization | inhibition, % at 11 µM | actives 0.15% (n = 320,000) | AID 2234; in the data active means inhibition above about 33%
EBV gp42 block – inhibitors of Epstein-Barr virus glycoprotein 42; Fluorescence polarization binding assay, mP read-out; Q1HVG2; inhibition, % (tested at 21.74 µM); actives 0.42% (n = 220,000); in the data active means inhibition above about 50%
Target sequence (Q1HVG2 whole entry, looked up): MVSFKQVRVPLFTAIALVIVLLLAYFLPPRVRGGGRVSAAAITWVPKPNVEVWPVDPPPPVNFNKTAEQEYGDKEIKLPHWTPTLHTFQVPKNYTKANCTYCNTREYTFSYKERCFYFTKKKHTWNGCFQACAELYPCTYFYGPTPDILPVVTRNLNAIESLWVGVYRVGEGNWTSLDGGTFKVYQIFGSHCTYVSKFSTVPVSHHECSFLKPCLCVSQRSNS
HCV core dimer – HCV core protein dimerization inhibition; actives 0.33% (n = 300,000); TR-FRET GST/Flag-core106 dimerization, 1536-well; inhibition, % at 5 µM;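 active means inhibition above the mean of all tested compounds plus 3 SD, set per screening campaign, cut at about 45% in these data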
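assay system = GST-tagged and Flag-tagged HCV core protein residues 1-106 | controls = unlabelled core106 and no-GST-core106 wells | incubation = compound-protein-antibody incubation 4 h at 22.5 °C | probe or stimulus = Eu donor and XL665 acceptor anti-tag antibodies | read-out = % inhibition based on acceptor/donor emission ratio | signal = TR-FRET 671 and 617 nm emission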
HCV NS3 hel inh – blocks Hepatitis C virus NS3 helicase unwinding; NS3 helicase DNA unwinding, Cy5 molecular beacon fluorescence; inhibition, % at 10.9 µM; actives 0.56% (n = 290,000);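 active means inhibition above the mean of all tested compounds plus 3 SD, set per campaign, cut at about 35% in these data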;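 further: 0% = DMSO wells and 100% = thioflavine S control wells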
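Assay system – hepatitis C virus NS3 helicase domain fragment enzyme · Buffer or medium – MOPS pH 6.5, MgCl2, DTT, Tween20, BSA · Reagent – Cy5/quencher beacon DNA duplex and ATP to start · Compound – single 10.9 µM dose · Timing – 1 h at 25 °C · Technique – Cy5 beacon fluorescence read at start and 1 h · Measure – % inhibition of unwinding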
Active calls of the source: *; nt = no result given. In the library only some 2.3% were active in any assay of this set; here they are far more common.

SMILES	EBNA-1 inhibitor	GPR7 antagonist	ZTA counter	EBV gp42 block	HCV core dimer	HCV NS3 hel inh
CC1(C)CC(=O)C2=C(C1)OC(N)=C(C#N)[C@@H]2c1ccccc1[N+](=O)[O-]	-11	-2	-2	54*	-6	7
CN(c1ncc(C(F)(F)F)cc1Cl)N1C(=O)c2cccc(N)c2C1=O	1	-13	14	57*	4	8
CCN(CC(=O)NC)S(=O)(=O)c1ccc(Br)cc1	-14	16*	-2	-11	-4	5
COc1ccc(-c2csc3nc(-c4ccc(C)cc4)oc(=O)c23)cc1OC	4	-3	-6	2	50*	-4
COCCn1c(C)cc(C(=O)COC(=O)c2ccc(NC(=O)CC#N)cc2)c1C	1	8	19	-11	68*	6
Cc1ccc2oc(-c3cccc(NC(=O)/C=C/c4cccc([N+](=O)[O-])c4)c3C)nc2c1	28*	-8	11	-12	22	4
CCN1CCN(C(=O)C2CCN(c3nnc(-n4c(C)ccc4C)s3)CC2)CC1	1	1	-15	nt	3	4
O=[N+]([O-])c1ccc(/C=N/n2c(CO)nc3ccccc32)s1	4	-3	8	53*	-4	2
Cc1csc2c(N3CCN(C(=S)Nc4ccc(C(F)(F)F)cc4)CC3)ncnc12	-12	-1	-17	-1	-1	2
OC1CCN(C(=S)Nc2ccc(Nc3ccccc3)cc2)CC1	-5	-4	-4	1	-19	-43
CN(C)c1nc(C=C(C#N)C#N)c(Cl)n1-c1ccc(F)cc1	nt	1	nt	13	nt	2
CCc1ccc(NC(=O)C2CCN(S(=O)(=O)c3ccc4c(c3)CC(C)N4C(C)=O)CC2)cc1 (centres undefined)	12	21*	3	nt	20	19
COc1cc(/C=N/NC(=O)c2ccc(COc3ccccc3Cl)o2)cc(Br)c1O	8	30*	1	-7	-2	-2
Cc1cc(S(=O)(=O)N2CCC3(CC2)OCCO3)c(C)cc1Cl	1	-8	14	nt	1	-7
O=C(CC1CCCC1)Nc1ccc2c(c1)CCC2	14	-3	-3	-14	-2	39*
CCN1C(=O)/C(=C/C2=Cc3ccccc3OC2C)SC1=S (centres undefined)	-12	-11	-1	52*	-4	-2
O=[n+]1c2c(n([O-])c3cc(F)c(N4CCCC4)cc31)CCC2	6	6	-18	nt	2	7
Cc1ccc(NC(=O)CN(C)CC(=O)Nc2ccccc2Oc2ccccc2)cc1	-13	3	9	-3	6	5
CC1(C)CC(=O)C(C=NCC(N)=O)=C(O)C1	-8	-8	17	-4	-1	6
CC(C)N(Cc1cn(C)nc1-c1cccc(Cl)c1)Cc1nccn1C	-17	-15	-14	-6	-2	-9
Cc1ccccc1OCC(=O)N=Nc1c(O)n(C)c2ccccc12	0	-12	18	-8	0	-3
O=C(O)CCNC1CCCCC1	0	-12	-11	-6	-1	-8
CC(C)COc1ccc(C(=O)NC(CC(C)C)C(=O)O)cc1 (centres undefined)	5	4	-1	144*	1	4
COc1ccccc1CNC(=O)CS(=O)(=O)Cc1ccccc1	4	-2	13	nt	-2	3
CC(C)COP(=O)(OCC(C)C)C(Nc1ccccc1)c1ccc(F)cc1 (centres undefined)	-1	18*	1	-8	6	-9
C/C(=N\NC(=O)CNC(=O)c1ccccc1F)c1ccco1	4	-10	5	nt	1	4
Cc1cc(-c2csc(NC(=O)C3=COCCO3)n2)c(C)n1C	3	nt	20	nt	33	nt
COC(=O)c1ccccc1NC(=O)c1ccc2nccnc2c1	4	-10	4	-16	51*	4
CCCCNC(=O)CNC(=S)N(Cc1ccccc1)Cc1cccs1	-10	-3	5	-7	2	-2
O=S(=O)(Nc1cccc(-c2cn3cccnc3n2)c1)c1ccc(-c2ccccc2)cc1	-11	-7	1	-22	50*	-11
